Test results from PMC6061410 (Clinical Drug Investigation, 2018).

Key:
healthy young subjects = assay: Safety and tolerability; format: in vivo, human
How it was run: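 Adverse events were recorded by system organ class and preferred term in 12 healthy young subjects. Each received single fasted 25-mg doses in the morning and evening, open-label crossover, washout ≥11 days. Baselines were the last measurements before the morning dose and before the evening dose.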

[1] = Pharmacokinetics after single and multiple doses, part 1; format: in vivo, human; settings: for AUCτ,ss,norm / Cmax,ss,norm / AUC0–24,norm / Cmax,norm / AUC(0-t) / AUC / Cmax: gMean (%CV); for AUC: AUCτ,ss; for Tmax: median and range (minimum, maximum)
How it was run: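 Randomised 3:1 double-blind placebo-controlled groups (9 active, 3 placebo) of healthy young or elderly subjects took 5- or 25-mg tablets. Dosing was a single dose on day 1, QD or BID for 10 days from day 4, and a single dose on day 14. Fasted on days 1 and 14. Blood was sampled through day 23 and urine after first and last doses (QD only). Plasma/urine LC-MS/MS used a seven-point calibration. Geometric mean (%CV) values were reported.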

[2] = Pharmacokinetics of 25-mg single morning or evening dose, part 2; format: in vivo, human
How it was run: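 Open-label two-period crossover in 12 healthy young subjects. Each took single fasted 25-mg doses, morning and evening, separated by a washout of at least 11 days. Blood was sampled pre-dose to 96 h and measured by LC-MS/MS. AUC0–tz, AUC0–∞ and Cmax were given as adjusted gMeans with evening/morning ratio and 90% CI. tmax was given as median (range).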

Effect of food intake = format: in vivo, human; settings: 25 mg; for Cmax: human, plasma, oral, Cmax at steady state, gMean
How it was run: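 Healthy young (25 mg, group 2) and elderly (25 mg, group 5) subjects were dosed once daily with tablets. On day 12, group 2 dosed light-fed (standardised ~500 kcal breakfast 30 min pre-dose) and group 5 dosed light-fasted (no food ≥10 h before until 1 h after). Day 12 plasma profiles were compared with day 14 fasted profiles (no food ≥10 h before until 3.5 h after) as gMean ratios.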

Intrinsic solubility = format: physicochemical
CYP3A4 = settings: cited from earlier work
[3] = elderly, 25 mg QD, multiple dose
[4] = elderly, 50 mg QD, multiple dose
[5] = young subjects, standardised light breakfast

C[C@@H](Oc1ccc(S(C)(=O)=O)cc1C(=O)N1C[C@@H]2C[C@]2(c2cc(C(F)(F)F)on2)C1)C(F)(F)F [BI 425809]
changes in laboratory parameters, vital signs, 12-lead ECG, examinations, suicidality, oxygen saturation, VAS (healthy young subjects; part 2, single 25 mg doses): No clinically relevant changes
serious AEs (healthy young subjects; part 2, single 25 mg doses): No serious AEs were reported
Dizziness (healthy young subjects; young, part 2, 25 mg QD): 0 (–) n (%)
Eye disorders (healthy young subjects; young, part 2, 25 mg QD): 0 (–) n (%)
Gastrointestinal disorders (healthy young subjects; young, part 2, 25 mg QD): 0 (–) n (%)
General disorders and administration site conditions (healthy young subjects; young, part 2, 25 mg QD): 0 n (%)
Headache (healthy young subjects; young, part 2, 25 mg QD): 1 (8.3) n (%)
Infections and infestations (healthy young subjects; young, part 2, 25 mg QD): 1 (8.3) n (%)
Insomnia (healthy young subjects; young, part 2, 25 mg QD): 0 (–) n (%)
Musculoskeletal and connective tissue disorders (healthy young subjects; young, part 2, 25 mg QD): 0 (–) n (%)
Nasopharyngitis (healthy young subjects; young, part 2, 25 mg QD): 1 (8.3) n (%)
Nervous system disorder (healthy young subjects; young, part 2, 25 mg QD): 1 (8.3) n (%)
Ocular discomfort (healthy young subjects; young, part 2, 25 mg QD): 0 (–) n (%)
Psychiatric disorders (healthy young subjects; young, part 2, 25 mg QD): 0 (–) n (%)
Subjects with AEs leading to study discontinuation (healthy young subjects; young, part 2, 25 mg QD): 0 (–) n (%)
Subjects with investigator-defined drug-related AEs (healthy young subjects; young, part 2, 25 mg QD): 0 (–) n (%)
Total with AEs (healthy young subjects; young, part 2, 25 mg QD): 2 (16.7) n (%)
Vision blurred (healthy young subjects; young, part 2, 25 mg QD): 0 (–) n (%)
dose proportionality of exposure parameters (Cmax, AUC0–24, Cmax,ss and AUCτ,ss) ([1]; 10 and 25 mg, tablet): dose proportionality was observed
linearity index ([1]; QD groups): ~1
time to steady state after the start of multiple dosing ([1]; all treatment groups): 2 to 6 days
dose proportionality of exposure ([1]; doses of ≥ 50 mg, tablet): clearly less than dose proportional
AUCτ,ss,norm [1, 3]: 439 (11.6) nmol·h/L/mg
Cmax,ss,norm [1, 3]: 24.7 (10.9) nmol/L/mg
AUC0–24,norm ([1]; elderly, 25 mg QD, single dose): 139 (18.5) nmol·h/L/mg
Cmax,norm ([1]; elderly, 25 mg QD, single dose): 9.4 (18.7) nmol/L/mg
AUCτ,ss,norm [1, 4]: 278 (30.8) nmol·h/L/mg
Cmax,ss,norm [1, 4]: 16.0 (25.0) nmol/L/mg
AUC0–24,norm ([1]; elderly, 50 mg QD, single dose): 112 (17.9) nmol·h/L/mg
Cmax,norm ([1]; elderly, 50 mg QD, single dose): 7.43 (25.9) nmol/L/mg
AUC(0-t) ([1]; human, plasma, oral, 10 mg, AUC0–24, young, 10 mg QD, single dose): 1.41 µM·h
AUC ([1]; human, plasma, oral, 10 mg, young, 10 mg QD, multiple dose): 3.87 µM·h
Cmax ([1]; human, plasma, oral, 10 mg, Cmax, young, 10 mg QD, single dose): 109 nM
Tmax ([1]; human, plasma, oral, 10 mg, tmax,ss, young, 10 mg QD, multiple dose): 4.5 h
AUC(0-t) ([1]; human, plasma, oral, 25 mg, AUC0–24, elderly, 25 mg QD, single dose): 3.46 µM·h
AUC(0-t) ([1]; human, plasma, oral, 25 mg, AUC0–24, young, 25 mg QD, single dose): 3.72 µM·h
AUC ([1]; human, plasma, oral, 25 mg, elderly, 25 mg QD, multiple dose): 11 µM·h
AUC ([1]; human, plasma, oral, 25 mg, young, 25 mg QD, multiple dose): 10.6 µM·h
Cmax ([1]; human, plasma, oral, 25 mg, Cmax, elderly, 25 mg QD, single dose): 235 nM
Cmax ([1]; human, plasma, oral, 25 mg, Cmax, young, 25 mg QD, single dose): 278 nM
Cmax ([1]; human, plasma, oral, 25 mg, Cmax,ss, elderly, 25 mg QD, multiple dose): 618 nM
Cmax ([1]; human, plasma, oral, 25 mg, Cmax,ss, young, 25 mg QD, multiple dose): 582 nM
Tmax ([1]; human, plasma, oral, 25 mg, tmax, elderly, 25 mg QD, single dose): 3.5 h
Tmax ([1]; human, plasma, oral, 25 mg, tmax, young, 25 mg QD, single dose): 4.5 h
Tmax ([1]; human, plasma, oral, 25 mg, tmax,ss, elderly, 25 mg QD, multiple dose): 3 h
Tmax ([1]; human, plasma, oral, 25 mg, tmax,ss, young, 25 mg QD, multiple dose): 3.75 h
AUC(0-t) ([1]; human, plasma, oral, 50 mg, AUC0–24, elderly, 50 mg QD, single dose): 5.62 µM·h
AUC(0-t) ([1]; human, plasma, oral, 50 mg, AUC0–24, young, 50 mg QD, single dose): 6.02 µM·h
AUC ([1]; human, plasma, oral, 50 mg, elderly, 50 mg QD, multiple dose): 13.9 µM·h
AUC ([1]; human, plasma, oral, 50 mg, young, 50 mg QD, multiple dose): 14.2 µM·h
Cmax ([1]; human, plasma, oral, 50 mg, Cmax, elderly, 50 mg QD, single dose): 371 nM
Cmax ([1]; human, plasma, oral, 50 mg, Cmax, young, 50 mg QD, single dose): 397 nM
Cmax ([1]; human, plasma, oral, 50 mg, Cmax,ss, elderly, 50 mg QD, multiple dose): 802 nM
Cmax ([1]; human, plasma, oral, 50 mg, Cmax,ss, young, 50 mg QD, multiple dose): 800 nM
Tmax ([1]; human, plasma, oral, 50 mg, tmax, elderly, 50 mg QD, single dose): 4.5 h
Tmax ([1]; human, plasma, oral, 50 mg, tmax, young, 50 mg QD, single dose): 4.5 h
Tmax ([1]; human, plasma, oral, 50 mg, tmax,ss, elderly, 50 mg QD, multiple dose): 4.5 h
Tmax ([1]; human, plasma, oral, 50 mg, tmax,ss, young, 50 mg QD, multiple dose): 3.5 h
AUC(0-t) ([1]; human, plasma, oral, 75 mg, AUC0–24, young, 75 mg BID, single dose, fed): 12 µM·h
AUC(0-t) ([1]; human, plasma, oral, 75 mg, AUC0–24, young, 75 mg QD, single dose, fasted): 7.17 µM·h
AUC ([1]; human, plasma, oral, 75 mg, young, 75 mg QD, multiple dose): 16.5 µM·h
Cmax ([1]; human, plasma, oral, 75 mg, Cmax, young, 75 mg BID, single dose, fed): 884 nM
Cmax ([1]; human, plasma, oral, 75 mg, Cmax, young, 75 mg QD, single dose, fasted): 451 nM
Cmax ([1]; human, plasma, oral, 75 mg, Cmax,ss, young, 75 mg QD, multiple dose): 1020 nM
Tmax ([1]; human, plasma, oral, 75 mg, tmax, young, 75 mg BID, single dose): 4.02 h
Tmax ([1]; human, plasma, oral, 75 mg, tmax,ss, young, 75 mg BID, multiple dose, tmax,22 given): 3.5 h
Tmax ([1]; human, plasma, oral, 75 mg, tmax,ss, young, 75 mg QD, multiple dose): 4.5 h
exposure multiple (AUC0–24 and Cmax), 75-mg BID dose group vs 25-mg dose group ([1]; in vivo): 3.2 fold
increase in AUCτ,ss, 75 mg BID vs. 75 mg QD ([1]; multiple dosing): 14%
increase in Cmax,ss, 75 mg BID vs. 75 mg QD ([1]; multiple dosing): 90%
Cmax ([1]; read-out: Cmax,ss, young, 10 mg QD, multiple dose): 221 nM
AUCτ,ss,norm ([1]; young, 10 mg QD, multiple dose): 387 (22.2) nmol·h/L/mg
Cmax,ss,norm ([1]; young, 10 mg QD, multiple dose): 22.1 (19.5) nmol/L/mg
AUC0–24,norm ([1]; young, 10 mg QD, single dose): 141 (20.1) nmol·h/L/mg
Cmax,norm ([1]; young, 10 mg QD, single dose): 10.9 (19.0) nmol/L/mg
AUCτ,ss,norm ([1]; young, 25 mg QD, multiple dose): 425 (31.7) nmol·h/L/mg
Cmax,ss,norm ([1]; young, 25 mg QD, multiple dose): 23.3 (27.6) nmol/L/mg
AUC0–24,norm ([1]; young, 25 mg QD, single dose): 149 (18.2) nmol·h/L/mg
Cmax,norm ([1]; young, 25 mg QD, single dose): 11.1 (19.7) nmol/L/mg
AUCτ,ss,norm ([1]; young, 50 mg QD, multiple dose): 285 (29.4) nmol·h/L/mg
Cmax,ss,norm ([1]; young, 50 mg QD, multiple dose): 16.0 (26.3) nmol/L/mg
AUC0–24,norm ([1]; young, 50 mg QD, single dose): 120 (24.4) nmol·h/L/mg
Cmax,norm ([1]; young, 50 mg QD, single dose): 7.95 (28.7) nmol/L/mg
AUCτ,ss,norm ([1]; young, 75 mg BID, multiple dose, AUCτ,22,norm given): 251 (20.2) nmol·h/L/mg
Cmax,ss,norm ([1]; young, 75 mg BID, multiple dose, Cmax,22,norm given): 25.8 (17.2) nmol/L/mg
AUC0–24,norm ([1]; young, 75 mg BID, single dose): 160 (13.7) nmol·h/L/mg
Cmax,norm ([1]; young, 75 mg BID, single dose): 11.8 (8.72) nmol/L/mg
AUCτ,ss,norm ([1]; young, 75 mg QD, multiple dose): 220 (29.6) nmol·h/L/mg
Cmax,ss,norm ([1]; young, 75 mg QD, multiple dose): 13.6 (23.1) nmol/L/mg
AUC0–24,norm ([1]; young, 75 mg QD, single dose): 95.6 (17.9) nmol·h/L/mg
Cmax,norm ([1]; young, 75 mg QD, single dose): 6.01 (17.9) nmol/L/mg
AUC0–tz, adjusted gMean ratio evening/morning (90% CI) ([2]; 25 mg single dose): 120 (107–135) %
AUC0–∞, adjusted gMean ratio evening/morning (90% CI) ([2]; 25 mg single dose): 118 (104–134) %
Cmax, adjusted gMean ratio evening/morning (90% CI) ([2]; 25 mg single dose): 115 (98.1–136) %
higher gMean Cmax, evening compared with morning administration ([2]; 25 mg single dose, 90% CI 98.1–136): 15%
higher AUC0–tz, evening compared with morning administration ([2]; 25 mg single dose, 90% CI 107–135): 20%
AUC0–tz, adjusted gMean ([2]; 25 mg single evening dose, fasted): 8.41 µM·h
higher exposure, evening compared with morning ([2]; 25-mg tablet): 15–20%
AUC(0-t) ([2]; human, plasma, oral, 25 mg): 7 µM·h
Tmax ([2]; human, plasma, oral, 25 mg): 4.5 h
AUC(0-inf) ([2]; human, plasma, oral, 25 mg, AUC0–∞, adjusted gMean, 25 mg single morning dose, fasted): 8.77 µM·h
Cmax ([2]; human, plasma, oral, 25 mg, Cmax, adjusted gMean, 25 mg single morning dose, fasted): 241 nM
gMean ratio (light fed:light fasted) steady-state AUC (Effect of food intake): 105.2%
gMean ratio (light fed:light fasted) steady-state Cmax (Effect of food intake): 106.8%
gMean ratio (light fasted:fasted) steady-state AUC (Effect of food intake; elderly subjects): 104.5%
gMean ratio (light fasted:fasted) steady-state Cmax (Effect of food intake; elderly subjects): 108.3%
gMean ratio (light fed:fasted) steady-state AUC (Effect of food intake; young subjects): 114.0%
gMean ratio (light fed:fasted) steady-state Cmax (Effect of food intake; young subjects): 123.2%
increase in steady-state AUC, light fed compared with fasted (Effect of food intake; [5]): 14%
increase in steady-state Cmax, light fed compared with fasted (Effect of food intake; [5]): 23%
Cmax (Effect of food intake; healthy elderly subjects, fasted): 611 nM
Cmax (Effect of food intake; healthy elderly subjects, light fasted): 662 nM
Cmax (Effect of food intake; healthy young subjects, fasted): 574 nM
Cmax (Effect of food intake; healthy young subjects, fed (light fed)): 707 nM
intrinsic solubility (Intrinsic solubility): low intrinsic solubility
role of CYP3A4 in metabolic pathway (CYP3A4; drug–drug interaction study confirming in-vitro data): major component of the BI 425809 metabolic pathway
CYP3A4 induction (CYP3A4; in-vitro and clinical studies): has the potential to induce CYP3A4 activity
metabolising enzyme (CYP3A4; in-vitro and clinical studies): primarily metabolised by CYP3A4
